We go through 8 molecules from ChEMBL document CHEMBL4477243, “Discovery and SAR of a novel series of potent, CNS penetrant M4 PAMs based on a non-enolizable ketone core: Challenges in disposition” (Bioorg Med Chem Lett, 2016).

In data set [1] the target is T1, Muscarinic acetylcholine receptor M4 (Rattus norvegicus) (UniProt P08485).
T1 sequence (whole entry): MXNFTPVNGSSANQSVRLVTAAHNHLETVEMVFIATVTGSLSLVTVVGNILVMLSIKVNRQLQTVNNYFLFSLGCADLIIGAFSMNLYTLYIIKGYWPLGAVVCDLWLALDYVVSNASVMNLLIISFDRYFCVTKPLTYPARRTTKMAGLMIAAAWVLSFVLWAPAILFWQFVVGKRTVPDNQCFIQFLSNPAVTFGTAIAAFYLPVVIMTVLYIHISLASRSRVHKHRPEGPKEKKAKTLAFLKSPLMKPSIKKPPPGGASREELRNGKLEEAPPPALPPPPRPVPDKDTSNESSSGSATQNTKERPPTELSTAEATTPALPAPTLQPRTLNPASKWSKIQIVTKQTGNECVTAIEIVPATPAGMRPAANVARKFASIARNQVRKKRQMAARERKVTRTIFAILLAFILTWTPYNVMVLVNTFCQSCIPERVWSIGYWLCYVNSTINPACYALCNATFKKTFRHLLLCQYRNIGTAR
Put plainly: Positive allosteric modulation activity at rat M4 receptor expressed in CHO cells co-expressing Gqi5 protein assessed as potentiation of EC20 acetyl choline-induced response by calcium mobilization assay relative to acetylcholine. It is filed as functional, cell-based. The procedure, abridged:
(§1)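 Calcium mobilization in CHO cells stably co-expressing human or rat M4 with the chimeric Gqi5 protein. Test compound given with a fixed EC20 concentration of acetylcholine. Potency reported as EC50; efficacy as % of the acetylcholine maximum. Means of three independent experiments, each in triplicate.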
In general terms: Calcium assays in cells follow changes in intracellular calcium, usually with a dye or a luminescent sensor.

Data set [2] can be described thus: Ratio of drug level in Sprague-Dawley rat brain to plasma at 0.2 to 0.25 mg/kg, iv administered as cassette dose measured 0.25 hrs post dose. As to conditions: brain and plasma. The class given is ADME, organism-based. The method, boiled down:
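Male Sprague-Dawley rats (n=1) received an IV cassette dose of 0.20-0.25 mg/kg. Brain and plasma sampled 0.25 hr post-administration. Total brain:plasma partition coefficient (Kp) measured; unbound coefficient (Kp,uu) calculated.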

A short description of data set [3]: Fraction unbound in rat plasma. The class given is ADME, cell-free. The procedure, abridged:
(§2)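 Plasma protein binding, reported as fraction unbound in rat and human plasma. Single experiment (n=1) run in triplicate.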

The subject of a further data set is Cytochrome P450. Nature of the data set: Inhibition of Cytochrome P450 (unknown origin). It is filed as ADME, protein assay. As to conditions: human.
Data set [4] in a line: Selectivity ratio of EC50 for rat M4 receptor expressed in CHO cells co-expressing Gqi5 protein to EC50 for human M4 receptor expressed in CHO cells co-expressing Gqi5 protein. The class given is cell-based.
Data set [5] in a line: Drug metabolism in cryopreserved human hepatocytes assessed as secondary alcohol 18 formation. The class given is ADME, cell-based, Hepatocyte.
Data set [6] concerns the target T2, Muscarinic acetylcholine receptor M4 (Rattus norvegicus, UniProt P08485).
T2 sequence (P08485 whole entry): T1 sequence (whole entry)
Nature of the data set: Positive allosteric modulation activity at rat M4 receptor expressed in CHO cells co-expressing Gqi5 protein assessed as potentiation of EC20 acetyl choline-induced response by calcium mobilization assay. It is filed as functional, cell-based. The procedure, abridged: as §1

Data set [7] in a line: Drug metabolism in cryopreserved rat hepatocytes assessed as secondary alcohol 18 formation. It is filed as ADME, cell-based, Hepatocyte.
Another data set has as its target T3, Cytochrome P450 1A2 (Homo sapiens, UniProt P05177).
T3 sequence (P05177 whole entry): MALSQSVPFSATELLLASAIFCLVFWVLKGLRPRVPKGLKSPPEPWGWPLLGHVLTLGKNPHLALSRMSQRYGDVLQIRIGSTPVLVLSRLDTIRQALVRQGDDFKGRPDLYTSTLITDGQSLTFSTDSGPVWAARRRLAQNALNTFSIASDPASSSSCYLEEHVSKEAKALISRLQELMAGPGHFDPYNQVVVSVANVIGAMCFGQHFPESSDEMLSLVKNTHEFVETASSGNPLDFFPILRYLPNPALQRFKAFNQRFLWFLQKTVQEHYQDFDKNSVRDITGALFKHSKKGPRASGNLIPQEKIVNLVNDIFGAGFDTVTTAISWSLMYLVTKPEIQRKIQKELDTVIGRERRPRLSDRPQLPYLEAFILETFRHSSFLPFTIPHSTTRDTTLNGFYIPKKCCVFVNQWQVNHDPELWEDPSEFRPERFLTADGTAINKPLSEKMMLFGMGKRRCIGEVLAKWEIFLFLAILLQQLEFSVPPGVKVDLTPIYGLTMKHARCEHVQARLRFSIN
Nature of the data set: Inhibition of CYP1A2 (unknown origin). It is filed as ADME.

Data set [8] concerns the target T4, Muscarinic acetylcholine receptor M4 (Homo sapiens) (UniProt P08173).
T4 sequence (whole entry): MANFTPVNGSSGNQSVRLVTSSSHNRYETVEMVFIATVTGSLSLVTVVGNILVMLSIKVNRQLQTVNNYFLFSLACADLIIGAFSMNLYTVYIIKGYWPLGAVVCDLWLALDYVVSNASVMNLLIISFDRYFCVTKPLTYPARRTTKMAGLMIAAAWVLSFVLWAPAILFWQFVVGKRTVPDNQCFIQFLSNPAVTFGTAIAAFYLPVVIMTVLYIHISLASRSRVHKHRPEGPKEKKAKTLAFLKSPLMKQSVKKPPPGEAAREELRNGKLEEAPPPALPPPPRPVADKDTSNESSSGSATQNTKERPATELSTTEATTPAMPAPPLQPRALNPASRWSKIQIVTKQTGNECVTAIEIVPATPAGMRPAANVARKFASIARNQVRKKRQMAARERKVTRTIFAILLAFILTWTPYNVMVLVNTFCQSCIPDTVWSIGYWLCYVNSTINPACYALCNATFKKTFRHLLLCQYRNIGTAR
Put plainly: Positive allosteric modulation activity at human M4 receptor expressed in CHO cells co-expressing Gqi5 protein assessed as potentiation of EC20 acetyl choline-induced response by calcium mobilization assay relative to acetylcholine. The class given is functional, cell-based. The procedure, abridged:
as §1

Data set [9] deals with T5, Muscarinic acetylcholine receptor M4 (Homo sapiens, UniProt P08173).
T5 sequence (P08173 whole entry): T4 sequence (whole entry)
Nature of the data set: Positive allosteric modulation activity at human M4 receptor expressed in CHO cells co-expressing Gqi5 protein assessed as potentiation of EC20 acetyl choline-induced response by calcium mobilization assay. It is filed as functional, cell-based. The method, boiled down: as §1

Data set [10] can be described thus: Fraction unbound in human plasma. It is filed as ADME, cell-free. The procedure, abridged: as §2
A short description of data set [11]: Drug level in cryopreserved rat hepatocytes treated with (3-amino-4,6-dimethylthieno[2,3-b]pyridin-2-yl)(pyridin-4-yl)methanone assessed as compound formation. The class given is ADME, cell-based, Hepatocyte.
Data set [12] can be described thus: Drug level in cryopreserved human hepatocytes treated with (3-amino-4,6-dimethylthieno[2,3-b]pyridin-2-yl)(pyridin-4-yl)methanone assessed as compound formation. The class given is ADME, cell-based, Hepatocyte.
Data set [13] in a line: Intrinsic clearance in human microsomes. The class given is ADME, Microsome. The procedure, abridged: (§3)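 Hepatic microsomal intrinsic clearance, from which predicted hepatic clearance was derived. Single experiment (n=1) run in triplicate.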
The target in data set [14] is T6, Muscarinic acetylcholine receptor M5 (Homo sapiens) (UniProt P08912).
T6 sequence (whole entry): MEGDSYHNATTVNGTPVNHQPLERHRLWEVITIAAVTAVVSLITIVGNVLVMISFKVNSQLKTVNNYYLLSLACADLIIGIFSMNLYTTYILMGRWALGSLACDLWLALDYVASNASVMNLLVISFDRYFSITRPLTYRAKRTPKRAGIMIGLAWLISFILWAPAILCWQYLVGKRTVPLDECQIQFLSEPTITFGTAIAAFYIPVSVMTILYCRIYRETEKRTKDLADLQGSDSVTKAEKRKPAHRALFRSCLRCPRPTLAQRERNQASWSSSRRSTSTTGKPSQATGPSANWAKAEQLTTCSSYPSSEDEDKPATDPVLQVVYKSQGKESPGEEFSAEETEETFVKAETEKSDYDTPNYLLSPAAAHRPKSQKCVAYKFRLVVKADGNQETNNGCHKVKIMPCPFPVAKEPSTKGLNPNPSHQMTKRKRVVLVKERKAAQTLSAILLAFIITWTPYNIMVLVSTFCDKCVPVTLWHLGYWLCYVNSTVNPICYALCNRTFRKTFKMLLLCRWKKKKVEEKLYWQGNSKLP
Nature of the data set: Positive allosteric modulation activity at human M5 receptor.

A short description of data set [15]: Intrinsic clearance in rat microsomes. It is filed as ADME, Microsome. The method, boiled down:
as §3

Active and inactive are the calls of the source. The calls are words filed in the database; no cut-off is given here. Some results are limits rather than exact numbers.

The Kp is tissue or fluid exposure divided by exposure in the circulation. By fraction unbound is commonly meant the share of the substance not bound to proteins or other matrix. `Cc1cc(C)c2c(N)c(C(=O)c3ccncc3)sc2n1`: the values for the %max in data set [1] and in [8] were 64% and 71%, respectively. Besides, the Kp at 0.25 h in data set [2] lay in the range of 0.83 to 6.95. Further, the fraction unbound in data set [3] and in data set [10] was 0.005 to 0.18 in each case. The “inhibition (INH)” value with Cytochrome P450 is reported as “Not Active”; on Cytochrome P450 1A2, “Active”. Moreover, the Ratio EC50 in data set [4] is 4 to 7. Further, the Drug metabolism result in data set [5] and in data set [7] was “Metabolite_Detected” each time. The values for the EC50 in data set [6] (read-out: EC50) and in [9] (read-out: EC50) were 2240 nM and 589 nM, respectively.

As to `Cc1cc(C)c2c(N)c(C(=O)c3ccc(F)cc3F)sc2n1`, the %max in [1] was found to be 35%; in data set [8] it was 39%. In data set [2], the Kp at 0.25 h lay in the range of 0.83 to 6.95. In addition, the fraction unbound in [3] and in [10] was 0.005 to 0.18 throughout. In addition, the “inhibition (INH)” value is given as “Not Active” in the data set with Cytochrome P450 and “Active” against Cytochrome P450 1A2. In addition, the Ratio EC50 in [4] was in the range of 4 to 7. In addition, the EC50 in data set [6] (read-out: EC50) stood at 3980 nM; in data set [9] (read-out: EC50), 562 nM.

`Cc1cc(C)c2c(N)c(C(O)c3ccncc3)sc2n1` (stereo not drawn): the Drug metabolism result in data set [11] and in [12] was “Metabolite_Detected” each time. Besides, the EC50 in data set [6] (read-out: EC50) and in data set [9] (read-out: EC50) was greater than 10000 nM in each case.

For the molecule `Cc1nnc2sc(C(=O)c3cccnc3)c(N)c2c1C`, the %max came out at 95% in data set [1] and 74% in [8]. Besides, the Kp at 0.25 h in data set [2] fell in the range of 0.83 to 6.95. The fraction unbound in data set [3] and in data set [10] was 0.005 to 0.18 each time. Besides, the entries for the “inhibition (INH)” value with Cytochrome P450 and on Cytochrome P450 1A2 were “Not Active” and “Active”, respectively. Further, the EC50 amounted to 417 nM in data set [6] (read-out: EC50) and 105 nM in [9] (read-out: EC50).

Turning to `Cc1cc(C)c2c(N)c(C(=O)c3ccc(O)cc3)sc2n1`, the %max in data set [1] worked out at 73%; in data set [8], 70%. Besides, the Kp at 0.25 h in data set [2] was in the range of 0.83 to 6.95. Further, the fraction unbound in data set [3] and in [10] was 0.005 to 0.18 throughout. Besides, the “inhibition (INH)” value in the data set on Cytochrome P450 is reported as “Not Active”; on Cytochrome P450 1A2 it was “Active”. The EC50 in [6] (read-out: EC50) stood at 380 nM; in data set [9] (read-out: EC50), 355 nM.

Consider `COc1ccc(C(=O)c2sc3nc(C)cc(C)c3c2N)cc1`, for which the results for the %max in [1] and in data set [8] were 54% and 48%, respectively. Moreover, in data set [2], the Kp at 0.25 h was 0.83 to 6.95. Also, the fraction unbound in data set [3] and in [10] was 0.005 to 0.18 throughout. In addition, the “inhibition (INH)” value with Cytochrome P450 was “Not Active”; on Cytochrome P450 1A2 it was “Active”. For the same molecule, the results for the EC50 in data set [6] (read-out: EC50) and in data set [9] (read-out: EC50) were 490 nM and 479 nM, respectively.

Consider `Cc1nnc2sc(C(=O)c3ccc(F)cc3F)c(N)c2c1C`, for which the %max in data set [1] was found to be 66%; in data set [8], 55%. Besides, the Kp at 0.25 h in data set [2] is 0.83 to 6.95. Further, the fraction unbound in data set [3] and in data set [10] was 0.005 to 0.18 each time. For the same molecule, the “inhibition (INH)” value was “Not Active” with Cytochrome P450 and “Active” against Cytochrome P450 1A2. The results for the EC50 in [6] (read-out: EC50) and in [9] (read-out: EC50) were 380 nM and 331 nM, respectively.

By CLint scaled is commonly meant the capacity of the preparation to metabolise the compound, expressed as a volume cleared per time. A higher CLint scaled goes with rapid turnover. As for `Cc1nc2sc(C(=O)c3ccccc3)c(N)c2c(C)c1C`, the CLint scaled in [13] was 429 mL/min/kg; in [15], 2070 mL/min/kg. The results for the %max in [1] and in data set [8] were 71 to 80.5% and 76 to 76.8%, respectively. In addition, the fraction unbound came out at 0.008 in [3] and 0.007 in [10]. Further, the EC50 in [6] (read-out: EC50) is 76 to 145 nM; in data set [6] (read-out: pEC50 (converted)) it was 145 nM; in data set [9] (read-out: EC50), 120 to 138 nM; in data set [9] (read-out: pEC50 (converted)) it was 138 nM. Moreover, the result in data set [14] was inactive.
